The results in this text go back to the RNAGym collection of RNA variant scans (doi:10.1126/science.aae0568).

Variants at the floor of the assay were thinned out.

B1: tRNA (parent)
chain: GUUCCGUUGGCGUAAUGGUAACGCGUCUCCCUCCUAAGGAGAAGACUGCGGGUUCGAGUCCCGUACGGAACG

The variants in the data set derive from B1. The data set can be described thus: yeast fitness relative to wild type (ratio to wild type); higher = fitter; tRNA-Arg(CCU), competitive growth, 37 C, YPD. In outline:
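Variants of the tRNA-Arg(CCU) gene, chemically synthesised with a 3% per-site mutation rate at 69 sites, were placed at the native genomic locus in Saccharomyces cerevisiae. The pooled strains were competed in YPD at 37°C for 24 hours in six parallel replicates. Gene amplicons from the start population and from each end population were read by 100-nucleotide paired-end sequencing. Darwinian fitness relative to wild type came from changes in genotype frequencies; genotypes needed ≥ 100 starting reads, and estimates < 0.5 were set to 0.5.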
On to C24A C31G G38C, for which the yeast fitness is at most 0.5.

For the variant A21G C29U A57G, the yeast fitness was 0.602.

G17C G41C: the yeast fitness came to 0.664.

On to A20C C55A, for which the yeast fitness was determined as 0.699.

For the variant C5G G10A C11G U16G C33G U59C, the yeast fitness is at most 0.5.

As to G12C C30G C62A, the yeast fitness is at most 0.5.

For the variant A37G U53C G58A G68A, the yeast fitness was at most 0.5.

G58C U59A G67C: the yeast fitness is 0.556.

With C31U A43U G48A U53A C62U, the yeast fitness was at most 0.5.

Regarding G41A A70G, the yeast fitness turned out to be 0.924.

As for U2G C4G C31A A37C A57G G67C A69U, the yeast fitness is at most 0.5.

As for C24U U47A C61A, the yeast fitness is at most 0.5.

As to U2G C24U, the yeast fitness amounted to 0.786.

Regarding C5A G17C A57C A70U, the yeast fitness was at most 0.5.

On to U2C A40G A45C, for which the yeast fitness was at most 0.5.

With C11G C24G A42U, the yeast fitness was at most 0.5.

Turning to C24G A43G U47A U53A G68C, the yeast fitness is at most 0.5.

As to C11G A37G G52C A70U, the yeast fitness amounted to 0.57.

For C27U C31A G44C A70G, the yeast fitness is at most 0.5.

For the variant G23C G48C A69U, the yeast fitness is at most 0.5.

G23C C61G G68C: the yeast fitness amounted to 0.5.

Consider G9C A15G A21G G48A C49G C60A, for which the yeast fitness is at most 0.5.

For C5G U8A G39A C55U A70C, the yeast fitness was determined as 0.623.

As for C4U C24A C60G C66U, the yeast fitness is at most 0.5.

C5G A21G U64C: the yeast fitness came to 0.723.

On to G52C C61G, for which the yeast fitness was at most 0.5.

On to G9A U19C G23C, for which the yeast fitness is at most 0.5.

As to C4U A20U C29G C49G G63C, the yeast fitness was at most 0.5.

For C46U G63A, the yeast fitness is 0.769.

For the variant G6A A40G G44A, the yeast fitness was 0.614.

Consider C33A G44A G68U, for which the yeast fitness was at most 0.5.

C4U U26A C33A C34G: the yeast fitness was at most 0.5.

C22U C29U C49A: the yeast fitness is at most 0.5.

C27U U28G C31A C46U: the yeast fitness is at most 0.5.

For the variant C5A A37C, the yeast fitness is 0.77.

With U3A C33U A43C, the yeast fitness was at most 0.5.

As for A20C G25C C29U, the yeast fitness is at most 0.5.

Consider G50C U54C A57G, for which the yeast fitness is at most 0.5.

As to G9C C29U A70G, the yeast fitness was determined as 0.602.

Turning to G6A G9A A14U G63A, the yeast fitness was determined as 0.747.

Regarding C11U G51A U59A, the yeast fitness is at most 0.5.

For G23A U26A C30U A40U G44A U59A, the yeast fitness is at most 0.5.

Take U8C A15C A20U: the yeast fitness came out at 0.544.

Turning to U16C U47C G51U, the yeast fitness is at most 0.5.

As to A15C A65U G67U, the yeast fitness was at most 0.5.

Turning to G10A A69G, the yeast fitness is 0.641.

G18A A65U A69U: the yeast fitness worked out at 0.718.

For the variant A14U C24U G48C C62U A70C, the yeast fitness is at most 0.5.

As to U7A C29G A36G, the yeast fitness is at most 0.5.

On to C29A U35G C55G G68A A69C, for which the yeast fitness was at most 0.5.

Regarding U54C A57U C60A G68C, the yeast fitness is at most 0.5.

A37U G48C G68U: the yeast fitness is 0.57.

On to C33A G48C A69G, for which the yeast fitness was found to be 0.684.

For A15G C22G A36U A40G A69U, the yeast fitness is at most 0.5.

Regarding C11G C34U, the yeast fitness turned out to be 0.672.

On to A14G C24G A65C, for which the yeast fitness was at most 0.5.

C30U A42G C62A: the yeast fitness is at most 0.5.

Consider C5G A14U, for which the yeast fitness was found to be 0.607.

On to A37G A43G C55A G56A, for which the yeast fitness came to 0.6.

Regarding G10A U32G, the yeast fitness was at most 0.5.

Take U26A G39C G48A C60G: the yeast fitness was at most 0.5.

Take G12C C22G C29A A43G: the yeast fitness is at most 0.5.

On to G23C C60G, for which the yeast fitness is at most 0.5.

As to G6A C61U, the yeast fitness turned out to be 0.902.

Regarding G12C A21U A42U, the yeast fitness was found to be 0.611.

Turning to U35C A65G C66U, the yeast fitness was 0.675.

Regarding A42C G67U, the yeast fitness came to 0.811.

As to U3C A45U G50A, the yeast fitness was found to be 0.849.

For the variant G23C C24U U59A, the yeast fitness was at most 0.5.

U2A C24U A42C C62G: the yeast fitness was at most 0.5.

In the case of G50U C62U A69C, the yeast fitness came out at 0.661.

For U64C A65U, the yeast fitness is 0.928.

Take U2A U13A A21C A42G: the yeast fitness was at most 0.5.

As to C27G A65U G68U, the yeast fitness came out at 0.583.

For C24G C31U G41C C46G G63C, the yeast fitness was at most 0.5.

In the case of A15U G18C C29G U64A A69C, the yeast fitness stood at 0.598.

Turning to G38A G48A A65G, the yeast fitness came to 0.559.

Consider U16A U28G G67A, for which the yeast fitness was determined as 0.752.

Consider U3A C30G C33U, for which the yeast fitness came out at 0.536.

In the case of U2G U32C, the yeast fitness came out at 0.867.

For U13A A37U G67C, the yeast fitness stood at 0.645.

Take U16A A42G C49G: the yeast fitness came to 0.542.

Consider C5G U19G A36U G56C A65C, for which the yeast fitness was at most 0.5.

With U3C G25C G41C C46U A65U, the yeast fitness is at most 0.5.

Consider G25A A37U G41A C62G, for which the yeast fitness is at most 0.5.

With A21G C24G, the yeast fitness was found to be 0.642.

U7A A36G A43G C62A: the yeast fitness was at most 0.5.

As to G10A G18A C33U A37C A40U, the yeast fitness was at most 0.5.

As for U2A A15G C31G A40U C60G G67A, the yeast fitness was at most 0.5.

In the case of U3G C31G U64A C66U G68C, the yeast fitness is at most 0.5.

In the case of U2A A14C C30U C34G G51A, the yeast fitness is at most 0.5.

Regarding C34G G39U U47G, the yeast fitness is at most 0.5.

Turning to G12A C24G U26G G39C C49G, the yeast fitness worked out at 0.511.

In the case of G48C G52C A57C G58A A70G, the yeast fitness is at most 0.5.

For U7G A65C, the yeast fitness is 0.998.

Consider G25C C29G C46G G51C, for which the yeast fitness was at most 0.5.

Consider G12A A14G C30G C46A G67U, for which the yeast fitness is at most 0.5.

Take U7G A40C U47A: the yeast fitness is at most 0.5.

On to C24G U47C G68C A70C, for which the yeast fitness was at most 0.5.

For the variant C4U C29U A43U, the yeast fitness is 0.756.

Turning to U32A C46A, the yeast fitness worked out at 0.683.

For the variant C34A U35C, the yeast fitness stood at 0.519.

C22U C34U C55U: the yeast fitness was 0.586.

Regarding U2A G9A U19A A20U, the yeast fitness amounted to 0.622.

Regarding C5A A40U A65U, the yeast fitness came to 0.636.

As for C4G A20G G39A A45C, the yeast fitness is at most 0.5.

In the case of C4U U19C C31A G41C C55A, the yeast fitness is at most 0.5.

In the case of C5A C33G A65U, the yeast fitness was at most 0.5.

Consider C11U C30U C34G, for which the yeast fitness amounted to 0.576.

As to C30U U47C, the yeast fitness turned out to be 0.835.

For A20U C29G C49G U53A, the yeast fitness is at most 0.5.

Consider C11U U35C, for which the yeast fitness came to 0.7.

Regarding U26A C27G C31U C46A A65C G68A, the yeast fitness turned out to be 0.626.

On to C5G U16A G48A U54C, for which the yeast fitness turned out to be 0.701.

As to A45C G63C C66U, the yeast fitness was at most 0.5.

Turning to U8C A14U C30A, the yeast fitness is at most 0.5.

In the case of U2A U16C C30A G67C, the yeast fitness turned out to be 0.557.

Turning to C11G A14U C24A C60A, the yeast fitness is at most 0.5.

In the case of C29U C34A A42U U47C, the yeast fitness stood at 0.64.

Consider U19C C29G A57G U59A G68U A70G, for which the yeast fitness amounted to 0.55.

On to U2C C24U U59C, for which the yeast fitness amounted to 0.537.

With U26G G44A, the yeast fitness came out at 0.87.

On to A15U A43U G48A G68C, for which the yeast fitness was at most 0.5.

As for A15U G58A C66G, the yeast fitness amounted to 0.943.

In the case of U2A G6A C11G A42U A65G C66G G68A, the yeast fitness is at most 0.5.

U16C A20C: the yeast fitness was 0.995.

In the case of A21C U28A A40U C62G C66G, the yeast fitness was at most 0.5.

On to A20C A37G C49G U53A C60U, for which the yeast fitness amounted to 0.527.

In the case of G12C A21C U26C U28C C46G C55U, the yeast fitness was at most 0.5.

As to C5U G6A G44C G63A, the yeast fitness is at most 0.5.

On to C5G A69G, for which the yeast fitness stood at 0.902.

C27U C29G C61U: the yeast fitness came to 0.675.

On to G12C C27U C33G G38C, for which the yeast fitness is at most 0.5.

For the variant U3A C24G C33G G51A U53A G56A G67C, the yeast fitness was at most 0.5.

Take U7A G10C A40G U53A G63A: the yeast fitness is at most 0.5.

As for A21G A45G C46G, the yeast fitness worked out at 0.802.

U19A A57U G67C: the yeast fitness was found to be 0.556.

For G6A G50A G56U G58A, the yeast fitness was at most 0.5.

In the case of C29A A37G G58A, the yeast fitness is at most 0.5.

On to C24U C27U A43C U47C, for which the yeast fitness is 0.618.

Take A65U G67A: the yeast fitness stood at 0.839.

Take C11U A14G C31A C55U G68A: the yeast fitness was at most 0.5.

On to C4U C30G G51C G56U A65G, for which the yeast fitness was at most 0.5.

In the case of G41U, the yeast fitness worked out at 0.988.

Take U2C U7A C31A C66G: the yeast fitness was at most 0.5.

On to A15U A36C A40U A65U, for which the yeast fitness is at most 0.5.

As for A14C C27G C33A A45U G67U, the yeast fitness is at most 0.5.

For the variant U35C G58A, the yeast fitness was 0.77.

With U13G C24U U28A A42G, the yeast fitness was at most 0.5.

Consider A21G A42C G52A, for which the yeast fitness was 0.637.

Take C34U G68A: the yeast fitness came to 0.774.

With U35A C61A A70U, the yeast fitness is at most 0.5.

Regarding C4U A20U A40U G56C, the yeast fitness was at most 0.5.

As to C29G U35G C61U, the yeast fitness worked out at 0.552.

With U19A C46A, the yeast fitness is 1.13.

As to C11U U13C A14G C24A A43C G50C C60G, the yeast fitness is at most 0.5.

For the variant C33G A37U A40C, the yeast fitness is at most 0.5.

As for A36C A42U A43G A70G, the yeast fitness is at most 0.5.

Take U28G U32A G38C A43G: the yeast fitness came out at 0.551.

As to A20C C33A G48A C66U A70G, the yeast fitness is at most 0.5.

Take C4U A65U: the yeast fitness was found to be 1.04.

For G9A C60U U64G, the yeast fitness amounted to 0.696.

In the case of C5A C11G A21U C60G G67A, the yeast fitness is at most 0.5.

With U28A G56A C62A, the yeast fitness was determined as 0.582.

With U2A U3A U59G, the yeast fitness was at most 0.5.

Consider U8G C27U C30A A43C C60U, for which the yeast fitness was at most 0.5.

Turning to C11G G63C, the yeast fitness was determined as 0.543.
